Data published in ChEMBL document CHEMBL4689842, “EUbOPEN Chemogenomics Library wave 1” (2021).
Several values for one entry are separate records, joined by “and”; a condition that tells them apart may be missing. Identical values can stand only once.

System: HEK-293T
Test: Multiplex assay against HEK293T;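 for Population Tubulin-Different-Phenotype (%): share of the cells with healthy nuclei that show this phenotype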
Format: toxicity, cell-based
Settings: human
Summary of the method: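 Per cents of healthy-nucleus cells form the tubulin, mitochondrial-mass and membrane-permeability phenotype values. Live cells were stained at seeding with Hoechst33342, BioTracker Green Microtubule Cytoskeleton Dye, MitoTracker Red and Annexin V Alexa Fluor 680. After compound addition they were imaged on a CQ1 microscope at 37°C and 5% CO2, and CellPathfinder machine-learning gating split them into Hoechst high-intensity objects or normal cells, normal cells into healthy, pyknosed or fragmented nuclei, and pyknosed cells into mitotic or apoptotic.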

[1] = 12 h, 1 µM, compound concentration 1 uM, replicate 1
[2] = 12 h, 1 µM, compound concentration 1 uM, replicate 2
[3] = 12 h, 10 µM, compound concentration 10 uM, replicate 1
[4] = 12 h, 10 µM, compound concentration 10 uM, replicate 2
[5] = 24 h, 1 µM, compound concentration 1 uM, replicate 1
[6] = 24 h, 1 µM, compound concentration 1 uM, replicate 2
[7] = 24 h, 10 µM, compound concentration 10 uM, replicate 1
[8] = 24 h, 10 µM, compound concentration 10 uM, replicate 2
[9] = 48 h, 10 µM, compound concentration 10 uM, replicate 1
[10] = 48 h, 10 µM, compound concentration 10 uM, replicate 2

For `C[C@@]1(C(=O)Nc2ccc(F)nc2)CCCN1c1nc(Nc2cc(C3CC3)n[nH]2)c2cccn2n1` [BMS-754807], the “Population Apoptotic (%)” value [1] was 24%, the “Population Fragmented Nuclei (%)” value [1] was 19% and the “Population Healthy Nuclei (%)” value [1] was 38%. For the same compound, the “Population Hoechst High Intensity Objects (%)” value [1] was 25%, the “Population Membrane Permeable-Phenotype (%)” value [1] was 7% and the “Population Mitochondria Different-Phenotype (%)” value [1] was 32%. The “Population Mitotic Cells (%)” value [1] was 75%, the “Population Normal (%)” value [1] was 74% and the “Population Pyknosed Nuclei (%)” value [1] was 42%. The “Population Tubulin-Different-Phenotype (%)” value [1] was 68%, the “Total Cell Count” value [1] was 622 and the “Population Apoptotic (%)” value [2] was 20%. For the same compound, the “Population Fragmented Nuclei (%)” value [2] was 3%, the “Population Healthy Nuclei (%)” value [2] was 72% and the “Population Hoechst High Intensity Objects (%)” value [2] was 12%. For the same compound, the “Population Mitochondria Different-Phenotype (%)” value [2] was 57%, the “Population Mitotic Cells (%)” value [2] was 80% and the “Population Normal (%)” value [2] was 87%. For the same compound, the “Population Pyknosed Nuclei (%)” value [2] was 23%, the “Population Tubulin-Different-Phenotype (%)” value [2] was 92% and the “Total Cell Count” value [2] was 768. For the same compound, the “Population Fragmented Nuclei (%)” value [3] was 13% and 14%, the “Population Hoechst High Intensity Objects (%)” value [3] was 17% and 19% and the “Population Membrane Permeable-Phenotype (%)” value [3] was 9% and 4%. The “Population Normal (%)” value [3] was 82% and 80%, the “Population Pyknosed Nuclei (%)” value [3] was 71% and 26% and the “Total Cell Count” value [3] was 259 and 598. The “Population Fragmented Nuclei (%)” value [4] was 7% and 3%, the “Population Hoechst High Intensity Objects (%)” value [4] was 9% and 6% and the “Population Membrane Permeable-Phenotype (%)” value [4] was 10% and 3%. For the same compound, the “Population Mitotic Cells (%)” value [4] was 51%, the “Population Normal (%)” value [4] was 90% and 93% and the “Population Tubulin-Different-Phenotype (%)” value [4] was 94% and 44%. The “Population Apoptotic (%)” value [5] was 25%, the “Population Fragmented Nuclei (%)” value [5] was 18% and the “Population Healthy Nuclei (%)” value [5] was 56%. For the same compound, the “Population Hoechst High Intensity Objects (%)” value [5] was 20%, the “Population Membrane Permeable-Phenotype (%)” value [5] was 8% and the “Population Mitochondria Different-Phenotype (%)” value [5] was 32%. The “Population Mitotic Cells (%)” value [5] was 74%, the “Population Normal (%)” value [5] was 79% and the “Population Pyknosed Nuclei (%)” value [5] was 25%. The “Population Tubulin-Different-Phenotype (%)” value [5] was 79%, the “Total Cell Count” value [5] was 652 and the “Population Apoptotic (%)” value [6] was 17%. For the same compound, the “Population Fragmented Nuclei (%)” value [6] was 3%, the “Population Healthy Nuclei (%)” value [6] was 82% and the “Population Hoechst High Intensity Objects (%)” value [6] was 9%. For the same compound, the “Population Membrane Permeable-Phenotype (%)” value [6] was 10%, the “Population Mitochondria Different-Phenotype (%)” value [6] was 44% and the “Population Mitotic Cells (%)” value [6] was 82%. For the same compound, the “Population Normal (%)” value [6] was 90%, the “Population Pyknosed Nuclei (%)” value [6] was 13% and the “Population Tubulin-Different-Phenotype (%)” value [6] was 95%. For the same compound, the “Total Cell Count” value [6] was 865, the “Population Apoptotic (%)” value [7] was 70% and 26% and the “Population Fragmented Nuclei (%)” value [7] was 17% and 14%. The “Population Hoechst High Intensity Objects (%)” value [7] was 14% and 19%, the “Population Membrane Permeable-Phenotype (%)” value [7] was 2% and 5% and the “Population Mitotic Cells (%)” value [7] was 29% and 73%. For the same compound, the “Population Normal (%)” value [7] was 85% and 80%, the “Population Tubulin-Different-Phenotype (%)” value [7] was 94% and 44% and the “Total Cell Count” value [7] was 284 and 562. For the same compound, the “Population Fragmented Nuclei (%)” value [8] was 6% and 8%, the “Population Hoechst High Intensity Objects (%)” value [8] was 10% and 8% and the “Population Membrane Permeable-Phenotype (%)” value [8] was 10% and 4%. The “Population Mitotic Cells (%)” value [8] was 30% and 81%, the “Population Normal (%)” value [8] was 89% and 91% and the “Population Tubulin-Different-Phenotype (%)” value [8] was 95% and 56%. For the same compound, the “Population Apoptotic (%)” value [9] was 65%, the “Population Fragmented Nuclei (%)” value [9] was 17% and the “Population Healthy Nuclei (%)” value [9] was 7%. The “Population Hoechst High Intensity Objects (%)” value [9] was 15%, the “Population Membrane Permeable-Phenotype (%)” value [9] was 15% and the “Population Mitochondria Different-Phenotype (%)” value [9] was 94%. For the same compound, the “Population Mitotic Cells (%)” value [9] was 34%, the “Population Normal (%)” value [9] was 84% and the “Population Pyknosed Nuclei (%)” value [9] was 74%. For the same compound, the “Population Tubulin-Different-Phenotype (%)” value [9] was 94%, the “Total Cell Count” value [9] was 290 and the “Population Apoptotic (%)” value [10] was 78%. For the same compound, the “Population Fragmented Nuclei (%)” value [10] was 4%, the “Population Healthy Nuclei (%)” value [10] was 57% and the “Population Hoechst High Intensity Objects (%)” value [10] was 7%. For the same compound, the “Population Membrane Permeable-Phenotype (%)” value [10] was 3%, the “Population Mitochondria Different-Phenotype (%)” value [10] was 85% and the “Population Mitotic Cells (%)” value [10] was 21%. The “Population Normal (%)” value [10] was 92%, the “Population Pyknosed Nuclei (%)” value [10] was 37% and the “Population Tubulin-Different-Phenotype (%)” value [10] was 96%. The “Total Cell Count” value [10] was 199.
For `CNCc1ccc(-c2cc(-c3nc(-c4ccc(S(=O)(=O)C(C)C)cc4)cnc3N)on2)cc1` [BERZOSERTIB], the “Population Apoptotic (%)” value [1] was 44% and 25%, the “Population Fragmented Nuclei (%)” value [1] was 94% and 79% and the “Population Hoechst High Intensity Objects (%)” value [1] was 36% and 50%. For the same compound, the “Population Membrane Permeable-Phenotype (%)” value [1] was 31% and 34%, the “Population Mitochondria Different-Phenotype (%)” value [1] was 9% and the “Population Mitotic Cells (%)” value [1] was 55% and 75%. The “Population Normal (%)” value [1] was 63% and 49%, the “Population Tubulin-Different-Phenotype (%)” value [1] was 13% and the “Total Cell Count” value [1] was 865 and 596. For the same compound, the “Population Apoptotic (%)” value [2] was 14% and 11%, the “Population Fragmented Nuclei (%)” value [2] was 66% and the “Population Hoechst High Intensity Objects (%)” value [2] was 28% and 80%. The “Population Mitochondria Different-Phenotype (%)” value [2] was 0% and 16%, the “Population Mitotic Cells (%)” value [2] was 85% and 88% and the “Population Tubulin-Different-Phenotype (%)” value [2] was 50% and 60%. For the same compound, the “Total Cell Count” value [2] was 1257 and 695, the “Population Apoptotic (%)” value [3] was 37% and 15% and the “Population Fragmented Nuclei (%)” value [3] was 82% and 86%. The “Population Healthy Nuclei (%)” value [3] was 12% and 7%, the “Population Hoechst High Intensity Objects (%)” value [3] was 48% and 47% and the “Population Membrane Permeable-Phenotype (%)” value [3] was 46% and 29%. The “Population Mitochondria Different-Phenotype (%)” value [3] was 6% and 7%, the “Population Mitotic Cells (%)” value [3] was 62% and 85% and the “Population Normal (%)” value [3] was 51% and 52%. For the same compound, the “Population Pyknosed Nuclei (%)” value [3] was 5%, the “Population Tubulin-Different-Phenotype (%)” value [3] was 18% and 11% and the “Total Cell Count” value [3] was 918 and 667. For the same compound, the “Population Fragmented Nuclei (%)” value [4] was 95% and 56%, the “Population Hoechst High Intensity Objects (%)” value [4] was 34% and 86% and the “Population Mitochondria Different-Phenotype (%)” value [4] was 5% and 9%. The “Population Mitotic Cells (%)” value [4] was 68% and 92%, the “Population Tubulin-Different-Phenotype (%)” value [4] was 82% and 59% and the “Total Cell Count” value [4] was 1271 and 770. The “Population Apoptotic (%)” value [5] was 43% and 15%, the “Population Fragmented Nuclei (%)” value [5] was 91% and 64% and the “Population Hoechst High Intensity Objects (%)” value [5] was 39% and 65%. For the same compound, the “Population Membrane Permeable-Phenotype (%)” value [5] was 50% and 21%, the “Population Mitochondria Different-Phenotype (%)” value [5] was 7% and 13% and the “Population Mitotic Cells (%)” value [5] was 56% and 84%. The “Population Normal (%)” value [5] was 60% and 34%, the “Population Pyknosed Nuclei (%)” value [5] was 3% and 9% and the “Population Tubulin-Different-Phenotype (%)” value [5] was 30% and 11%. The “Total Cell Count” value [5] was 826 and 568, the “Population Hoechst High Intensity Objects (%)” value [6] was 33% and 85% and the “Population Membrane Permeable-Phenotype (%)” value [6] was 33% and 60%. The “Population Mitochondria Different-Phenotype (%)” value [6] was 4% and 6%, the “Population Mitotic Cells (%)” value [6] was 87% and 97% and the “Population Pyknosed Nuclei (%)” value [6] was 30%. The “Population Tubulin-Different-Phenotype (%)” value [6] was 71% and 81%, the “Total Cell Count” value [6] was 1330 and 870 and the “Population Fragmented Nuclei (%)” value [7] was 65% and 58%. For the same compound, the “Population Healthy Nuclei (%)” value [7] was 16% and 26%, the “Population Hoechst High Intensity Objects (%)” value [7] was 46% and 73% and the “Population Membrane Permeable-Phenotype (%)” value [7] was 36% and 31%. The “Population Mitotic Cells (%)” value [7] was 40% and 88%, the “Population Normal (%)” value [7] was 53% and 26% and the “Population Pyknosed Nuclei (%)” value [7] was 17% and 14%. The “Population Tubulin-Different-Phenotype (%)” value [7] was 36% and 27%, the “Total Cell Count” value [7] was 767 and 657 and the “Population Apoptotic (%)” value [8] was 23% and 0%. The “Population Hoechst High Intensity Objects (%)” value [8] was 36% and 86%, the “Population Membrane Permeable-Phenotype (%)” value [8] was 21% and 56% and the “Population Mitochondria Different-Phenotype (%)” value [8] was 14%. The “Population Mitotic Cells (%)” value [8] was 76% and 100%, the “Population Tubulin-Different-Phenotype (%)” value [8] was 78% and 76% and the “Total Cell Count” value [8] was 1281 and 924.
